Source: ChEMBL document CHEMBL1125712 (J Med Chem, 1991)
Active and inactive are the calls of the source. The rule behind the calls is not given here.

Key:
[1] = organism: Rattus norvegicus; assay: animal or person; type: functional
[2] = molecular target: Aldo-keto reductase family 1 member B1 (Homo sapiens, UniProt P15121); assay: Inhibition of aldose reductase (aldo-keto reductase, AKR1B1) isolated from human placenta.
[3] = test system: aldose reductase (Rattus norvegicus); assay: In vivo inhibition of sorbitol accumulation in the rat following 10 mg/kg p.o. administration.; conditions: at 10 mg/kg
[4] = test system: aldose reductase (Rattus norvegicus); assay: In vivo inhibition of sorbitol accumulation in the rat following 10 mg/kg p.o. administration; Not significant.; conditions: at 10 mg/kg
[5] = organism: Rattus norvegicus; conditions: at 25 mg/kg
[6] = test system: Rattus norvegicus; assay: Compound was evaluated for the ED50(acute) in male Sprague-Dawley rats(n=4) treated with streptozotocin (85 mg/kg intravenously).; type: functional; conditions: oral
Outline: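 Streptozotocin-diabetic rats (85 mg/kg iv) dosed by oral gavage, aqueous suspension or solution, at 4, 7 and 24 h. Killed at 27 h. […] ED50 from log linear regression.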

[7] = test system: Rattus norvegicus; assay: Compound was evaluated for the ED50(chronic) in male Sprague-Dawley rats(n=5) treated with streptozotocin (85 mg/kg intravenously).; conditions: oral
[8] = Partition coefficient (logP); type: physicochemical; conditions: octanol/water
[9] = Compound was evaluated for the apparent pKa (dioxane/water) the ratio 2:1; type: physicochemical; conditions: dioxane/water 2:1
[10] = Compound was evaluated for the apparent pKa (dioxane/water) in the ratio 1:1; type: physicochemical; conditions: dioxane/water 1:1

Structure (SMILES) | IC50 [2] | further results
O=C(O)Cc1nn(Cc2nc3cccnc3s2)c(=O)c2ccccc12 | 10 nM | inhibition in vivo at 25 mg/kg ([1]; dose 25 mg/kg, route oral): 83%
O=C(O)Cc1nn(Cc2nc3ccccc3s2)c(=O)c2cc([N+](=O)[O-])ccc12 | 33 nM | 
O=C(O)Cc1nn(Cc2nc3ccccc3s2)c(=O)c2cc(Br)ccc12 | 690 nM | inhibition [3]: 42%
O=C(O)Cc1nn(Cc2nc3ccccc3s2)c(=O)c2cc(Cl)ccc12 | 15 nM | 
CC(C)c1ccc2c(=O)n(Cc3nc4ccccc4s3)nc(CC(=O)O)c2c1 | 110 nM | 
O=C(O)Cc1nn(Cc2nc3c(Cl)ccc(Cl)c3s2)c(=O)c2ccccc12 | 20 nM | inhibition in vivo at 25 mg/kg ([1]; dose 25 mg/kg, route oral): 65%
C[S+]([O-])c1ccc2sc(Cn3nc(CC(=O)O)c4ccccc4c3=O)nc2c1 (configuration not stated) | 4300 nM | 
O=C(O)Cc1nn(CSc2nc3ccccc3s2)c(=O)c2ccccc12 | 81 nM | 
O=C(O)Cc1nn(Cc2nc3ccccc3s2)c(=O)c2ccc([N+](=O)[O-])cc12 | 46 nM | inhibition [4]: inactive
Cc1cccc2c(CC(=O)O)nn(Cc3nc4ccccc4s3)c(=O)c12 | 420 nM | inhibition [4]: inactive
O=C(O)Cc1nn(Cc2nc3c(ccc4ccccc43)s2)c(=O)c2ccccc12 | 510 nM | inhibition [5]: inactive
O=C(O)Cc1nn(Cc2nc3cccc(Cl)c3s2)c(=O)c2ccccc12 | 1 nM | inhibition [3]: 52%
O=C(O)Cc1nn(Cc2nc3cc(Cl)cc(F)c3s2)c(=O)c2ccccc12 | 5 nM | inhibition [3]: 63%
O=C(O)Cc1nn(Cc2ccc(Br)cc2F)c(=O)c2ccccc12 [PONALRESTAT] | 21 nM | 
O=C(O)Cc1nn(Cc2cccc(-c3nc4ccccc4s3)c2)c(=O)c2ccccc12 | 5700 nM | 
COc1ccc2c(CC(=O)O)nn(Cc3nc4ccccc4s3)c(=O)c2c1 | 26 nM | inhibition [4]: inactive
O=C(O)Cc1nn(-c2nc3ccccc3s2)c(=O)c2ccccc12 | > 1000 nM | 
O=C(O)Cc1nn(Cc2nc3ccccc3s2)c(=O)c2ccccc12 | 19 nM | inhibition in vivo at 25 mg/kg ([1]; dose 25 mg/kg, route oral): 67%; ED50 [6]: 18.5 mg/kg
O=C(O)Cc1nn(Cc2nc3c(ccc4ccccc43)s2)c(=O)c2ccc(Cl)cc12 [listing 1 of 2 here] | 350 nM | 
COc1cccc2sc(Cn3nc(CC(=O)O)c4ccccc4c3=O)nc12 | 100 nM | inhibition [5]: inactive
Cc1ccc2c(=O)n(Cc3nc4ccccc4s3)nc(CC(=O)O)c2c1 | 27 nM | 

Structure (SMILES) | IC50 [2] | further results
O=C1NC(=O)C2(CN(Cc3nc4ccccc4s3)c3ccc(Cl)cc32)N1 (configuration not stated) | 37 nM | 
COc1cc(OC)c2sc(Cn3nc(CC(=O)O)c4ccccc4c3=O)nc2c1 | 700 nM | 
O=C(O)Cc1nn(Cc2nc3c(C(F)(F)F)cccc3s2)c(=O)c2ccccc12 | 25 nM | inhibition [3]: 61%
O=C(O)Cc1nn(Cc2nc3cccc(C(F)(F)F)c3s2)c(=O)c2ccccc12 | 10 nM | inhibition [3]: 80%
O=C(O)Cc1nn(Cc2nc3ccc(Cl)cc3s2)c(=O)c2ccccc12 | 76 nM | inhibition in vivo at 25 mg/kg ([1]; dose 25 mg/kg, route oral): 61%
COc1cc2sc(Cn3nc(CC(=O)O)c4ccccc4c3=O)nc2cc1C(F)(F)F | 4300 nM | 
COc1ccc2nc(Cn3nc(CC(=O)O)c4ccccc4c3=O)sc2c1 | 4200 nM | 
O=C(O)Cc1nn(Cc2nc3cc(Cl)cc(C(F)(F)F)c3s2)c(=O)c2ccccc12 | 620 nM | 
O=C1NC(=O)C2(CN(Cc3ccc(F)cc3)c3ccc(F)cc32)N1 (configuration not stated) | 140 nM | 
O=C(O)Cc1nn(Cc2nc3cc(C(F)(F)F)cc(F)c3s2)c(=O)c2ccccc12 | 17 nM | 
O=C(O)Cc1nn(Cc2nc3c(Cl)c(Cl)ccc3s2)c(=O)c2ccccc12 | 100 nM | 
O=C(O)Cc1nn(Cc2nc3ccccc3s2)c(=O)c2ccc(Br)cc12 | 12 nM | 
O=C(O)Cc1nn(Cc2nc3c(F)cccc3s2)c(=O)c2ccccc12 | 2 nM | inhibition [4]: inactive
O=C(O)Cc1nn(Cc2ccc(-c3nc4ccccc4s3)cc2)c(=O)c2ccccc12 | > 1000 nM | 
CSc1ccc2sc(Cn3nc(CC(=O)O)c4ccccc4c3=O)nc2c1 | 60 nM | 
CC(C)c1ccc2nc(Cn3nc(CC(=O)O)c4ccccc4c3=O)sc2c1 | 3200 nM | 
O=C(O)Cc1nn(Cc2nc3cc(F)cc(C(F)(F)F)c3s2)c(=O)c2ccccc12 | 100 nM | inhibition [4]: inactive
COc1ccc2c(=O)n(Cc3nc4ccccc4s3)nc(CC(=O)O)c2c1 | 28 nM | 
O=C(O)Cc1nn(Cc2nc3cc(Cl)cc(Cl)c3s2)c(=O)c2ccccc12 | 4 nM | ED50 [7]: 2.8 mg/kg; ED50 [6]: 3.5 mg/kg; inhibition [3]: 73%
O=C(O)Cc1nn(Cc2nc3c(Cl)cc(Cl)cc3s2)c(=O)c2ccccc12 | 170 nM | 
CC(c1nc2cc(Cl)ccc2s1)n1nc(CC(=O)O)c2ccccc2c1=O (configuration not stated) | 26 nM | inhibition [3]: 53%

Structure (SMILES) | IC50 [2] | further results
COc1ccc2sc(Cn3nc(CC(=O)O)c4ccccc4c3=O)nc2c1 | 230 nM | inhibition [5]: inactive
Cc1cccc2c(CC(=O)O)nn(Cc3nc4c(ccc5ccccc54)s3)c(=O)c12 | 42 nM | inhibition [4]: inactive
O=C(O)Cc1nn(Cc2nc3ccccc3s2)c(=O)c2cc(Cl)c(Cl)cc12 | 10 nM | 
O=C(O)Cc1nn(CCc2nc3cc(C(F)(F)F)ccc3s2)c(=O)c2ccccc12 | 460 nM | 
O=C(O)Cc1nn(Cc2nc3ccccc3s2)c(=O)c2ccc(Cl)cc12 | 34 nM | 
O=C(O)Cc1nn(Cc2nc3c(F)ccc(F)c3s2)c(=O)c2ccccc12 | 5 nM | inhibition [3]: 73%
O=C(O)Cc1nn(Cc2nc3cc(C(F)(F)F)cc(C(F)(F)F)c3s2)c(=O)c2ccccc12 | 1400 nM | inhibition [4]: inactive
CN1C(C(=O)Nc2nc3ccccc3s2)=C(O)c2ccccc2S1(=O)=O | 5500 nM | 
O=C(O)Cc1nn(Cc2nc3ccc(Br)cc3s2)c(=O)c2cc(Cl)c(Cl)cc12 | 1800 nM | 
O=C(O)Cc1nn(Cc2nc3ccccc3s2)c(=O)c2cc(C(F)(F)F)ccc12 | 12 nM | inhibition [4]: inactive
O=C(O)Cc1nn(Cc2nc3cc(F)cc(Cl)c3s2)c(=O)c2ccccc12 | 6.2 nM | inhibition [3]: 58%
CC(c1nc2ccccc2s1)n1nc(CC(=O)O)c2ccccc2c1=O (configuration not stated) | 43 nM | inhibition in vivo at 25 mg/kg ([1]; dose 25 mg/kg, route oral): 50%
O=C(O)Cc1nn(Cc2nc3cc(Cl)ccc3s2)c(=O)c2ccccc12 | 7.1 nM | inhibition [3]: 73%
O=C(O)Cc1nn(Cc2nc3cc(O)ccc3s2)c(=O)c2ccccc12 | 41 nM | 
O=C(O)Cc1nn(Cc2nc3ccc(Br)cc3s2)c(=O)c2ccccc12 | 26 nM | 
CS(=O)(=O)c1ccc2sc(Cn3nc(CC(=O)O)c4ccccc4c3=O)nc2c1 | 1700 nM | inhibition [4]: inactive
CC(c1nc2cc(C(F)(F)F)ccc2s1)n1nc(CC(=O)O)c2ccccc2c1=O (configuration not stated) | 37 nM | 
O=C(O)Cc1nn(Cc2nc3c(ccc4ccccc43)s2)c(=O)c2ccc(Cl)cc12 [listing 2 of 2 here] | 300 nM | 
O=C(O)Cc1nn(Cc2nc3cc(C(F)(F)F)c(O)cc3s2)c(=O)c2ccccc12 | 120 nM | inhibition [5]: inactive
O=C(O)Cc1nn(Cc2nc3cc(Cl)c(F)cc3s2)c(=O)c2ccccc12 | 110 nM | 
O=C(O)Cc1nn(Cc2nc3cc(F)c(F)cc3s2)c(=O)c2ccccc12 | 68 nM | inhibition in vivo at 25 mg/kg ([1]; dose 25 mg/kg, route oral): 75%

Structure (SMILES) | IC50 [2] | further results
O=C(O)Cc1nn(Cc2nc3cc(C(F)(F)F)cc(Cl)c3s2)c(=O)c2ccccc12 | 94 nM | inhibition [3]: 26%
O=C(O)c1nnc(O)c2ccccc12 |  | logP [8]: 2.42; pKa [9]: 6.35; pKa [10]: 5.49
O=C(O)Cc1nn(Cc2nc3ccccc3s2)c(=O)c2c(F)cccc12 | 30 nM | 
O=C(O)Cc1nn(Cc2nc3c(O)cccc3s2)c(=O)c2ccccc12 | 100 nM | inhibition [5]: inactive
O=C(O)Cc1nn(Cc2nc3cc(Cl)c(Cl)cc3s2)c(=O)c2ccccc12 | 420 nM | inhibition in vivo at 25 mg/kg ([1]; dose 25 mg/kg, route oral): 34%
COc1cc(C(F)(F)F)c2sc(Cn3nc(CC(=O)O)c4ccccc4c3=O)nc2c1 | 660 nM | 
Cc1ccc2nc(Cn3nc(CC(=O)O)c4ccccc4c3=O)sc2c1 | 320 nM | inhibition [5]: inactive
O=C(O)Cc1nn(Cc2nc3cc(O)cc(O)c3s2)c(=O)c2ccccc12 | 87 nM | 
O=C(O)Cc1nn(Cc2nc3c(Cl)cccc3s2)c(=O)c2ccccc12 | 3.5 nM | inhibition [3]: 63%
Cc1ccc2nc(Cn3nc(CC(=O)O)c4ccccc4c3=O)sc2c1F | 320 nM | 
Cc1cc(C)c2sc(Cn3nc(CC(=O)O)c4ccccc4c3=O)nc2c1 | 5.9 nM | inhibition in vivo at 25 mg/kg ([1]; po): 39%
O=C(O)Cc1nn(Cc2nc3cccc(Br)c3s2)c(=O)c2ccccc12 | 15 nM | inhibition [3]: 71%
COc1cc2nc(Cn3nc(CC(=O)O)c4ccccc4c3=O)sc2cc1F | 2300 nM | inhibition [5]: inactive
O=C(O)Cc1nn(Cc2nc3c(F)c(F)ccc3s2)c(=O)c2ccccc12 | 10 nM | inhibition [3]: 82%
O=C(O)Cc1nn(Cc2nc3ccc(O)cc3s2)c(=O)c2ccccc12 | 1000 nM | 
Cc1ccc2sc(Cn3nc(CC(=O)O)c4ccccc4c3=O)nc2c1 | 26 nM | inhibition [5]: inactive
O=C(O)Cc1nn(Cc2nc3ccccc3s2)c(=O)c2ccc(C(F)(F)F)cc12 | 18 nM | inhibition [4]: inactive
O=C(O)Cc1nn(Cc2nc3ccc(C(F)(F)F)cc3s2)c(=O)c2ccccc12 | 70 nM | inhibition [3]: 65%
